Casp6 inh: caspase-6 (human) enzyme inhibition; P55212; purified caspase-6, Z-VEID-R110 cleavage fluorescence; inhibition, % at 12.5 µM; 350,000 tested, 0.53% active;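 active = mean inhibition across replicates at least about 35%, with every replicate also reaching that limit, limit read from the data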;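 note: 0% = median of neutral control wells and 100% = no fluorescence left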
TDP2 inh: TDP2 (human) inhibition, absorbance primary screen; recombinant TDP2, T5PNP hydrolysis, p-nitrophenol absorbance 415 nm; inhibition, % at 12.8 µM; 370,000 tested, 0.34% active;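 active = inhibition above the mean of all tested compounds plus 3 SD, set per campaign, cut at about 25% in these data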;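 note: 0% = DMSO with enzyme and 100% = buffer with substrate but no TDP2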
Target sequence (O95551 whole entry, looked up): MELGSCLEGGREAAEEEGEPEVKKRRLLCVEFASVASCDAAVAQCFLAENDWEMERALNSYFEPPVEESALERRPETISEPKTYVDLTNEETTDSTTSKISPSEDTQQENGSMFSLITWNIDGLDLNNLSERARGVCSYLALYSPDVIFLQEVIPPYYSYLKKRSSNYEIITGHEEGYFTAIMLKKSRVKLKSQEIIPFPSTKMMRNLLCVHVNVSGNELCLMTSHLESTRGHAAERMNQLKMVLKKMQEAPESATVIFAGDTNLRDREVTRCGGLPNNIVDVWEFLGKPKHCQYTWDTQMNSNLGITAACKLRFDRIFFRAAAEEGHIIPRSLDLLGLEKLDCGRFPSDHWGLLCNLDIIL
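System: recombinant human TDP2 / Amount: 120 nM TDP2 per well / Also added: 5 mM T5PNP chromogenic substrate / Doses: 12.8 µM single point, 1% DMSO / Incubation: 2 h at 37 °C / Detection: p-Nitrophenol epi absorbance / Evaluation: % inhibition relative to enzyme-containing and enzyme-free wells / Repeats: singlicate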
ARFGAP1 inh: inhibits rat ARF GTPase activating protein 1 | Q62848 | Arfgap1-stimulated ARF1 GTP hydrolysis, GDP FP detection | inhibition, % at 16.5 µM | 360,000 tested, 0.26% active;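 active = inhibition above a per-plate limit, mean inhibition of low control wells plus 3 SD, cut at about 25% in these data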;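 note: 0% = DMSO wells with enzyme and 100% = wells lacking Arfgap1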
Target sequence (Q62848 1-136 limits assumed): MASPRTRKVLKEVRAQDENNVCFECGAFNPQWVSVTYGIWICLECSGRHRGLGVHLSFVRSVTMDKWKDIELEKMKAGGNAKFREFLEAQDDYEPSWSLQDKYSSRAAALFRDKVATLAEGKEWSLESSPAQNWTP
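Material – truncated rat Arfgap1 GAP domain · Buffer or medium – HEPES-based buffer, pH 7.5 · Reagent – human ARF1(Δ1-17)-GTP substrate · Dosing – 16.5 µM single point, 1.26% DMSO · Schedule – GTP hydrolysis reaction 2 h at 25 °C · Technique – GDP detection by fluorescence polarization · Benchmarks – No-Arfgap1 wells (100%) versus DMSO full-reaction wells (0%) · Repeats – single replicate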
ASAP1 GAP inh: blocks human ASAP1-stimulated Arf1 GTP hydrolysis | GDP FP detection | Q9ULH1 | 360,000 tested, 0.19% active | inhibition, % at 16.5 µM;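 note: 0% = vehicle with enzyme and substrate and 100% = no enzyme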
LEDGF integ inh: blocks HIV-1 LEDGF/p75-dependent DNA integration. TR-FRET IN-LEDGF/p75 DNA integration, Eu/Cy5. inhibition, % at 3.7 µM. 370,000 tested, 0.64% active. AID 743269;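 active = inhibition above the screen-wide mean plus 3 SD, cut at about 13% in these data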;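 note: signal is the Cy5 over europium emission ratio at 671 and 618 nm; 0% = plate median of compound wells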
TDP2 confirm: confirmation of human TDP2 inhibitors. 1,100 tested, 22% active. inhibition, % at 12.8 µM. shares compounds with TDP2 inh. AID 743263. recombinant human TDP2, absorbance read-out;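 note: 0% = vehicle with enzyme and 100% = no enzyme buffer only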
* hit, by the source's call; · = no result given. An excerpt weighted towards active compounds, which were near 1.3% of everything screened. Cut-off read from the data, not from the text of the source, unless noted: active = inhibition above about 25%; inactive = the rest.

SMILES	Casp6 inh	TDP2 inh	ARFGAP1 inh	ASAP1 GAP inh	LEDGF integ inh	TDP2 confirm
Cc1c(Cc2ccccc2)c(=O)oc2cc(OCC(=O)NCC(O)c3ccccc3)ccc12 (stereo unspecified)	7	30*	10	14	2	5
O=C(CNc1ccc2ccccc2c1)NNC1=NCCC1	2	0	-8	4	-3	·
CCOC(=O)c1nn(-c2ccccc2)c(=O)cc1OCC(=O)Nc1cc(C)ccc1C	2	-15	-1	-9	0	·
Cc1nn(CCC#N)c(N)c1C1(O)C(=O)Nc2c(Cl)cc(Cl)cc21 (stereo unspecified)	8	26*	10	-12	-1	4
COc1ccccc1-n1c(-c2ccccc2)n[nH]c1=S	-6	-18	-7	10	4	·
CC1CCCC(NC(=O)COC(=O)c2ccc([N+](=O)[O-])s2)C1C (stereo unspecified)	57*	32*	-14	12	-3	37*
O=C1O[C@H](c2ccccc2)[C@H](c2ccccc2)N2[C@H]1[C@@H](C(=O)N1CCCCCCC1)[C@]1(C(=O)Nc3ccccc31)[C@H]2c1ccccc1OCCO	-4	·	·	·	·	·
CN1CCC(C)(C(=O)Nc2cccc(Oc3ccccc3)c2)C1 (stereo unspecified)	-3	81*	13	7	5	3
COc1ccccc1-n1ccnc(SCC(=O)NCc2ccccc2Cl)c1=O	1	29*	6	8	0	4
O=C(O)c1ccc(NS(=O)(=O)c2cc(Cl)ccc2Cl)cc1O	9	29*	2	6	2	9
Cc1ccc(CN2CCC(N3CC(C)OC(C)C3)CC2)cc1 (stereo unspecified)	-12	25*	-2	5	0	4
O=C(COC(=O)c1ccc(Br)o1)Nc1ncc(Cl)cc1Cl	11	9	-5	-5	3	·
C[C@H](CO)N1C[C@H](C)[C@@H](CN(C)Cc2ccc(Oc3ccccc3)cc2)Oc2ccc(NS(=O)(=O)c3ccccc3)cc2CC1=O	1	·	·	·	·	·
Cc1ccc(NC(=O)C2CCN(S(=O)(=O)c3cccs3)CC2)cc1	·	18	-4	3	0	·
O=C(N/C(=C\c1ccco1)C(=O)N1CCCC1)c1ccccc1	5	18	2	9	1	·
O=C(Nc1cccc(C(F)(F)F)c1)c1cc(-c2ccc(F)cc2)on1	·	-9	8	-8	-2	·
CC(=O)Nc1nc2cc([N+](=O)[O-])ccc2s1	1	35*	-12	-7	-1	4
Cc1cc(C)cc(NC(=S)Nc2cccc3cnccc23)c1	20	9	4	-7	-1	·
CC(C(=O)NC1CCCCCC1)c1ccc([N+](=O)[O-])cc1 (stereo unspecified)	0	25*	-6	9	-2	-3
COc1ccc(S(=O)(=O)Nc2ccc3c(c2)C(=O)N([C@@H](C)CO)C[C@@H](C)[C@H](CN(C)Cc2ccc(-c4ccccc4)cc2)O3)cc1	1	·	·	·	·	·
O=C1C=C(Nc2ccccc2C(=O)O)c2ccccc2C1=O	89*	46*	13	17	10	50*
COc1cccc(C(=O)Nc2cccc(S(=O)(=O)NC3=NCCC3)c2)c1	-2	1	-3	-2	-3	·
CCN1CCN(C2=C(NS(=O)(=O)c3ccccc3)C(=O)c3ccccc3C2=O)CC1	48*	28*	4	1	3	16
Nc1ncnc2oc(-c3ccco3)c(-c3ccco3)c12	·	27*	-12	7	86*	-1
COc1ccc(-n2c(NC(=O)c3ccco3)c(C#N)c3nc4ccccc4nc32)cc1	·	60*	-5	2	7	67*
SMILES	Casp6 inh	TDP2 inh	ARFGAP1 inh	ASAP1 GAP inh	LEDGF integ inh	TDP2 confirm
Cc1cnc(C2OCCO2)c2cccc(N)c12	60*	30*	4	-3	8	44*
Cc1ccc(S(=O)(=O)/N=C2\C=C(Nc3cccc(C(=O)O)c3)C(=O)c3ccccc32)c(C)c1	100*	62*	2	19	11	70*
Nc1ccc2nn(-c3ccc(F)cc3)nc2c1	-1	34*	5	5	-7	12
O=C(O)c1ccccc1Nc1ccccc1C(=O)O	1	7	8	13	-1	·
Cc1cc(/C=N/NC(=O)C(O)(c2ccccc2)c2ccccc2)c(C)n1-c1ccc(C(=O)O)cc1	35	-18	5	6	5	·
NNc1cc([N+](=O)[O-])cc2c1C(=O)N(Cc1ccccc1)S2=O (stereo unspecified)	7	-1	-10	-19	-6	·
CCc1ccc(S(=O)(=O)Nc2ccc(O)c3ccccc23)cc1	33	54*	-9	22	13	8
N=C1SCC(=O)N1c1ncc(Cc2ccccc2Cl)s1	1	-4	-7	8	5	·
COc1ccc2ccccc2c1/C=N/NC(=O)c1cccc(Br)c1	-5	3	4	4	1	·
COc1ccc(NC(=O)CCCc2nnc3n(C)c(=O)c4sccc4n23)cc1	0	-4	-11	4	3	·
O=C(N/N=C/c1c(F)cccc1Cl)C1CC1	0	63*	6	-2	-3	-1
Cc1ccc(S(=O)(=O)NCCCNc2ccc([N+](=O)[O-])cc2)cc1	4	-1	-1	12	2	·
CC(C)NC(=O)Nc1cccc2c1O[C@H](CN(C)CC1CCCCC1)[C@H](C)CN([C@@H](C)CO)C2=O	2	·	·	·	·	·
CCCOc1ccc(-c2c(=O)n(OCC(=O)OCC)c3ccccc3[n+]2[O-])cc1	0	-1	10	-3	-1	·
COc1ccc(C(=O)Cn2nnc(-c3ccccc3-n3cnnn3)n2)cc1	-1	14	8	9	0	·
O=C(CSc1nc2ccccc2o1)NC(=O)NCc1ccco1	·	-6	-1	5	1	·
NS(=O)(=O)c1ccc(CCNCC(=O)NCc2ccccc2Cl)cc1	2	27*	11	0	2	1
Cc1nn(-c2ccccc2)c2c1C(c1c(C)[nH]c(C#N)c1C)C(C#N)=C(N)O2 (stereo unspecified)	·	35*	-4	-9	4	-2
CO[C@@H]1CN(C)C(=O)c2cc(NC(=O)C3CCCC3)ccc2OC[C@@H](C)N(C(=O)CC2CC2)C[C@H]1C	1	·	·	·	·	·
CCN(CC)P1(=O)OC(c2cc(OC)c(OC)c(OC)c2)=Nc2c1c(C)nn2-c1ccccc1 (stereo unspecified)	·	-19	-4	-2	2	·
CCOCCCNC(=O)C1CCN(S(=O)(=O)c2ccc(C)cc2)CC1	·	-1	-1	-14	6	·
O=C(CCC(=O)NC1CCCCC1)NCc1ccc(F)cc1	-2	48*	-2	7	-2	-1
